Measurements: ChEMBL document CHEMBL1134641, “Progress toward the development of a safe and effective agent for treating reentrant cardiac arrhythmias: synthesis and evaluation of ibutilide analogues with enhanced metabolic stability and diminished proarrhythmic potential” (2001)

Experiments:
Oryctolagus cuniculus [1] = species: Oryctolagus cuniculus; experiment: Mean dose of test compound at which a statistically significant increase was first observed and the dose for the maximum increase in QTc interval in rabbits; type: functional
In short: (§1)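 Male New Zealand white rabbits (2.5-3.5 kg), anesthetized and instrumented. Methoxamine infused at 10 µg/kg/min; methoxamine baseline taken after 15 min. Compound, dissolved in 0.1 M fumaric acid in absolute EtOH and diluted with saline, given as a continuous iv infusion of 5 mg/kg over 30 min. QTc (QT/√RR) and MAPD90 followed over time; cumulative mg/kg dose recorded at first significant rise (one-way ANOVA, p≤0.05) and at maximum rise.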

Oryctolagus cuniculus [2] = species: Oryctolagus cuniculus; experiment: Mean dose at which EADs (early after depolarizations) began to develop in rabbits; type: functional
In short: (§2)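 Male New Zealand white rabbits (2.5-3.5 kg), anesthetized and instrumented. Methoxamine infused at 10 µg/kg/min; baseline taken after 15 min. Compound in 0.1 M fumaric acid/EtOH diluted with saline, infused IV at 5 mg/kg over 30 min. Readouts: QTc and MAPD90 maxima vs methoxamine baseline, with accumulated dose, and dose at EAD or PVT onset. ANOVA, p ≤ 0.05.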

Oryctolagus cuniculus [3] = species: Oryctolagus cuniculus; experiment: Mean dose at which PVTs (Polymorphic ventricular tachyarrhythmias) were observed in rabbits; type: functional, Cardiac ventricle; in short: as §2
Oryctolagus cuniculus [4] = species: Oryctolagus cuniculus; experiment: Maximum increase in the ventricular monophasic action potential duration at 90% repolarization from the methoxamine infusion baseline in rabbits; type: functional, Cardiac ventricle; in short: as §2
Oryctolagus cuniculus [5] = experiment: In vivo evaluation of potential efficacy observed as the maximum increase in QTc interval from the methoxamine infusion baseline in rabbits; type: functional; in short: as §2
Oryctolagus cuniculus [6] = species: Oryctolagus cuniculus; experiment: Mean dose of test compound at which a statistically significant increase was first observed and the dose for the maximum increase in MAPD90 in rabbits (0.25-1.0); type: functional; in short: as §1
Homo sapiens = species: Homo sapiens; experiment: Metabolic stability in relative to 31E observed on incubation with human liver microsomes; type: functional; settings: Microsome
In short: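 Pooled human liver microsomes, 1 mg protein/mL, in 50 mM potassium phosphate pH 7.4. Substrate at 0.4-0.5 µM final; preincubated at 37 °C, then started with an NADPH-generating system (isocitrate/isocitrate dehydrogenase). Aliquots taken up to 20 min and quenched in acetonitrile. Remaining substrate measured by reversed-phase HPLC with fluorescence detection. Log-concentration vs time slope taken; ratio reported as reference slope/test slope; values >20 treated as stable. Three experiments.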

Oryctolagus cuniculus [7] = species: Oryctolagus cuniculus; experiment: Mean dose of test compound at which a statistically significant increase was first observed and the dose for the maximum increase in MAPD90 in rabbits (0.5-2.0); type: functional; in short: as §1
Oryctolagus cuniculus [8] = species: Oryctolagus cuniculus; experiment: Mean dose of test compound at which a statistically significant increase was first observed and the dose for the maximum increase in QTc interval in rabbits (0.25-5.0); type: functional; in short: as §1
Oryctolagus cuniculus [9] = species: Oryctolagus cuniculus; experiment: Mean dose of test compound at which a statistically significant increase was first observed and the dose for the maximum increase in MAPD90 in rabbits (0.5-1.0); type: functional; in short: as §1
Oryctolagus cuniculus [10] = species: Oryctolagus cuniculus; experiment: Mean dose of test compound at which a statistically significant increase was first observed and the dose for the maximum increase in QTc interval in rabbits (0.1-0.25); type: functional; in short: as §1
Oryctolagus cuniculus [11] = species: Oryctolagus cuniculus; experiment: Mean dose of test compound at which a statistically significant increase was first observed and the dose for the maximum increase in MAPD90 in rabbits (0.1-0.5); type: functional; in short: as §2
Oryctolagus cuniculus [12] = species: Oryctolagus cuniculus; experiment: Mean dose of test compound at which a statistically significant increase was first observed and the dose for the maximum increase in MAPD90 in rabbits (0.1-0.25); type: functional; in short: as §2
Oryctolagus cuniculus [13] = species: Oryctolagus cuniculus; experiment: Mean dose of test compound at which a statistically significant increase was first observed and the dose for the maximum increase in QTc interval in rabbits (0.2-1.0); type: functional; in short: as §1
Oryctolagus cuniculus [14] = species: Oryctolagus cuniculus; experiment: Mean dose of test compound at which a statistically significant increase was first observed and the dose for the maximum increase in MAPD90 in rabbits (0.25-2.0); type: functional; in short: as §1
Oryctolagus cuniculus [15] = species: Oryctolagus cuniculus; experiment: Mean dose of test compound at which a statistically significant increase was first observed and the dose for the maximum increase in MAPD90 in rabbits (0.25-5.0); type: functional; in short: as §1
Oryctolagus cuniculus [16] = species: Oryctolagus cuniculus; experiment: Mean dose of test compound at which a statistically significant increase was first observed and the dose for the maximum increase in MAPD90 in rabbits (0.1-1.0); type: functional; in short: as §2
Oryctolagus cuniculus [17] = species: Oryctolagus cuniculus; experiment: Mean dose of test compound at which a statistically significant increase was first observed and the dose for the maximum increase in MAPD90 in rabbits; type: functional; in short: as §2

Compound | Dose (Oryctolagus cuniculus [1]) | Dose (Oryctolagus cuniculus [2]) | Dose (Oryctolagus cuniculus [3]) | MAPD90 (Oryctolagus cuniculus [4]) | QTc interval (Oryctolagus cuniculus [5]) | Metabolic stability relative to 31E (Homo sapiens) | also measured
CCN(CCCCCC(C)(F)F)CCCC(O)c1ccc(NS(C)(=O)=O)cc1 (centres undefined) | 0.25 mg/kg | 0.4 mg/kg | 0.7 mg/kg | 118 ms | 96 ms | – | Dose (Oryctolagus cuniculus [6]): 1 mg/kg
CCN(CC/C=C/c1ccc(NS(C)(=O)=O)cc1)CCCCCC(C)F (centres undefined) | 2 mg/kg | 0.3 mg/kg | 1.5 mg/kg | 133 ms | 75 ms | 300% | Dose (Oryctolagus cuniculus [7]): 2 mg/kg
CCCCCCCN(CC)CCCC(O)c1ccc(NS(C)(=O)=O)cc1 (centres undefined) [IBUTILIDE] | – | 1.7 mg/kg | 1 mg/kg | 65 ms | 85 ms | – | Dose (Oryctolagus cuniculus [8]): 5 mg/kg; Dose (Oryctolagus cuniculus [9]): 1 mg/kg
CCN(CCCCCCC(F)F)CCC[C@H](O)c1ccc(NS(C)(=O)=O)cc1 | – | 0.5 mg/kg | 0.25 mg/kg | 58 ms | 118 ms | – | Dose (Oryctolagus cuniculus [10]): 0.25 mg/kg; Dose (Oryctolagus cuniculus [11]): 0.5 mg/kg
CCN(CCCCCC(C)(C)F)CCC[C@@H](O)c1ccc(NS(C)(=O)=O)cc1 | – | 0.5 mg/kg | 0.27 mg/kg | 59 ms | 92 ms | – | Dose (Oryctolagus cuniculus [10]): 0.25 mg/kg; Dose (Oryctolagus cuniculus [12]): 0.25 mg/kg
CCN(CCCCC(C)(C)F)CCCC(O)c1ccc(NS(C)(=O)=O)cc1 (centres undefined) | – | 1.4 mg/kg | 3.6 mg/kg | 178 ms | 174 ms | – | Dose (Oryctolagus cuniculus [13]): 1 mg/kg; Dose (Oryctolagus cuniculus [14]): 2 mg/kg
CCN(CCCCCC(C)(C)F)CCCC(O)c1ccc(NS(C)(=O)=O)cc1 (centres undefined) | 0.25 mg/kg | 0.9 mg/kg | 0.25 mg/kg | 96 ms | 136 ms | > 2000% | Dose (Oryctolagus cuniculus [9]): 1 mg/kg
CCN(CCCCCC(C)(C)F)CCCCc1ccc(NS(C)(=O)=O)cc1 | – | – | – | 90 ms | 105 ms | 300% | Dose (Oryctolagus cuniculus [8]): 5 mg/kg; Dose (Oryctolagus cuniculus [15]): 5 mg/kg
CCN(CCCCCC(C)F)CCC[C@H](O)c1ccc(NS(C)(=O)=O)cc1 (some centres undefined) | – | 0.2 mg/kg | 0.4 mg/kg | 90 ms | 130 ms | > 2000% | Dose (Oryctolagus cuniculus [10]): 0.25 mg/kg; Dose (Oryctolagus cuniculus [16]): 1 mg/kg
CCN(CCCCCC(C)(C)F)CCC[C@H](O)c1ccc(NS(C)(=O)=O)cc1 | – | – | – | – | – | > 2000% | –
CCN(CCCCCCC(F)F)CCCC(O)c1ccc(NS(C)(=O)=O)cc1 (centres undefined) | 0.25 mg/kg | 0.3 mg/kg | 0.3 mg/kg | 48 ms | 71 ms | > 2000% | Dose (Oryctolagus cuniculus [17]): 0.25 mg/kg
